According to PMC10731006 (Heliyon, 2023):
Values after ≈ are worked out from the molar mass of the structure shown. “Also recorded” adds a separate entry of the source.

Tests used:
[1] = test system: Escherichia coli (ATCC 25922); assay: Micro-broth dilution assay; type: cell-based; conditions: ATCC25922, read-out: MIC EC
[2] = test system: B. subtilis (ATCC 6633); assay: Agar diffusion test, B. subtilis; type: cell-based; conditions: Bacillus subtilis, ATCC6633, read-out: Zone of inhibition BS
[3] = test system: glioblastoma (U-87 MG) cells; assay: MTT cytotoxicity assay, U-87 MG; type: cell-based, human; conditions: for IC50: Homo sapiens, U-87 MG, 96 h, read-out: IC50 U87; for SI U87 (selectivity index): IC50 in HDF / IC50 in U87, 96 h
Outline: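 U-87 MG cells were cultured in DMEM with 10% FCS, 2 mM L-glutamine and 1% penicillin-streptomycin at 37 °C, 5% CO2. Seeding was 1 × 10^4 cells/ml; after overnight adherence, test compound diluted in medium (six final levels, 1–600) was applied for 96 h alongside DMSO-matched and cisplatin controls. Read-out: MTT 5 mg/ml for 4 h, DMSO solubilisation, A540, in triplicate, IC50 fitted. SI = IC50 in HDF / IC50 in U87.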

[4] = test system: human dermal fibroblast (HDF, human dermal cell line); assay: MTT cytotoxicity assay, normal cells; type: cell-based; conditions: Homo sapiens, Fibroblast, 96 h, read-out: IC50 HDF
Outline: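 Human dermal fibroblasts were maintained in DMEM with 10% FCS, 2 mM L-glutamine and 1% penicillin-streptomycin (37 °C, 5% CO2). They were seeded at 1 × 10^4 cells/ml, allowed to adhere overnight, then treated 96 h with serially diluted test compound (six final levels, 1–600) beside DMSO-matched vehicle and cisplatin controls. Then MTT 5 mg/ml was added for 4 h, formazan taken up in DMSO, and absorbance read at 540 nm, in triplicate. IC50 was fitted.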

[5] = test system: Gram-positive and Gram-negative bacterial test strains; assay: Antibacterial activity, whole panel of test strains; type: cell-based
Outline: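 Disc diffusion followed CLSI (2012). Test compound at 10, 50 and 100 μg/disc was loaded on 6-mm blank filter discs laid on Mueller Hinton agar seeded at 10^6 cells/ml. Strains were S. aureus ATCC 10145, B. cereus ATCC 11778, B. subtilis ATCC 6633, P. aeruginosa ATCC 13048 and E. coli ATCC 25922. Inhibition zones were recorded.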

[6] = test system: non-small cell lung cancer (A549) cells; assay: MTT cytotoxicity assay, A549; type: cell-based, human; conditions: for IC50: Homo sapiens, A549, 96 h, read-out: IC50 A549; for SI A549 (selectivity index): IC50 in HDF / IC50 in A549, 96 h
Outline: (§1)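 Cells were grown in RPMI 1640 with 10% FCS, 2 mM L-glutamine and 1% penicillin-streptomycin at 37 °C under 5% CO2. They were seeded at 1 × 10^4 cells/ml, left overnight to adhere, and exposed 96 h to test compound diluted in medium (six final levels, 1–600), with DMSO-matched and cisplatin controls. MTT at 5 mg/ml was added for 4 h, formazan dissolved in DMSO, and A540 read, in triplicate. IC50 was fitted from the data. SI = IC50 in HDF / IC50 in this line.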

[7] = test system: breast cancer (MCF7) cells; assay: MTT cytotoxicity assay, MCF7; type: cell-based, human; conditions: for IC50: Homo sapiens, MCF7, 96 h, read-out: IC50 MCF-7; for SI MCF-7 (selectivity index): IC50 in HDF / IC50 in MCF-7, 96 h
Outline: as §1

[8] = test system: Pseudomonas aeruginosa (ATCC 13048); assay: Micro-broth dilution assay; type: cell-based; conditions: ATCC13048, read-out: MIC PA
[9] = test system: Bacillus cereus (ATCC 11778); assay: Agar diffusion test, B. cereus; type: cell-based; conditions: ATCC11778, read-out: Zone of inhibition BC
[10] = test system: Bacillus cereus (ATCC 11778); assay: Micro-broth dilution assay; type: cell-based; conditions: ATCC11778, read-out: MIC BC
[11] = test system: B. subtilis (ATCC 6633); assay: Micro-broth dilution assay; type: cell-based; conditions: Bacillus subtilis, ATCC6633, read-out: MIC BS
[12] = test system: Staphylococcus aureus (ATCC 10145); assay: Micro-broth dilution assay; type: cell-based; conditions: ATCC10145, read-out: MIC SA
[13] = test system: cancer cell lines (U87, MCF-7 and A549) compared to normal cells (HDF); assay: MTT cytotoxicity, cancer cell lines compared to normal cells; type: cell-based, human; conditions: 96 h treatment
Outline: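 A549 and MCF7 grown in RPMI 1640, HDF and U87 in DMEM, each with 10% FCS, 2 mM L-glutamine, 1% pen-strep, 37 °C, 5% CO2. Cells at 1 × 10^4 cells/ml were adhered overnight, then exposed 96 h to test compound (final 1–600 […] in medium). Controls were blank, untreated, DMSO-matched and cisplatin (1–100 μM/mL). MTT 5 mg/ml for 4 h; DMSO-solubilised formazan read at 540 nm, triplicate. IC50 from curve fitting; selectivity index = HDF IC50 / cancer-line IC50.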

[14] = DPPH radical scavenging assay
[15] = ABTS radical scavenging assay
[16] = test system: Escherichia coli (ATCC 25922); assay: Agar diffusion test, E. coli; type: cell-based; conditions: ATCC25922, read-out: Zone of inhibition EC
[17] = test system: Pseudomonas aeruginosa (ATCC 13048); assay: Agar diffusion test, P. aeruginosa; type: cell-based; conditions: ATCC13048, read-out: Zone of inhibition PA

MIC [1]	MIC [8]	MIC [10]	MIC [11]	MIC [12]	IC50 ± SD, DPPH [14]	IC50 ± SD, ABTS [15]	SMILES	IC50 [3]	SI U87 (selectivity index) [3]	IC50 [4]	IC50 [6]	SI A549 (selectivity index) [6]	IC50 [7]	SI MCF-7 (selectivity index) [7]	% inhibition ±SD, DPPH ([14]; 10 μg/ml)	% inhibition ±SD, DPPH ([14]; 25 μg/ml)	% inhibition ±SD, DPPH ([14]; 50 μg/ml)	% inhibition ±SD, DPPH ([14]; 100 μg/ml)	% inhibition ±SD, ABTS ([15]; 5 μg/ml)	% inhibition ±SD, ABTS ([15]; 10 μg/ml)	other results
> 500 µg/mL	> 500 µg/mL	500 µg/mL (≈ 889 µM)	500 µg/mL (≈ 889 µM)	> 500 µg/mL	32.6 ± 2.9 µg/mL (≈ 57.9 µM)	17.8 ± 1.1 µg/mL (≈ 31.6 µM)	COC(=O)c1cn(C2CC2)c2cc(N3CCN(C(=O)c4c(C)nnn4Cc4ccc(F)cc4)CC3)c(F)cc2c1=O [Compound 6a, methyl 7-(4-(1-(4-fluorobenzyl)-4-methyl-1H-1,2,3-triazole-5-carbonyl)piperazin-1-yl)-1-cyclopropyl-6-fluoro-4-oxo-1,4-dihydroquinoline-3-carboxylate]	34.6 ± 7.8 µM	14.6	504 ± 19.9 µM	139 ± 9.3 µM	3.6	112 ± 10.1 µM	4.5	40.2 ± 0.4%	47.2 ± 1.0%	53.2 ± 0.9%	63.3 ± 0.8%	22.7 ± 0.2%	48.7 ± 0.5%	zone of inhibition at 100 µg/disc [2]: 11.3 ± 1.2 mm; zone of inhibition at 300 µg/disc [2]: 13.1 ± 0.6 mm; zone of inhibition at 500 µg/disc [2]: 14.6 ± 0.7 mm; antibacterial activity in words [5]: bioactivity against Gram-positive bacterial test strains; zone of inhibition at 100 µg/disc [9]: 12.7 ± 0.6 mm; zone of inhibition at 300 µg/disc [9]: 14.6 ± 0.3 mm; zone of inhibition at 500 µg/disc [9]: 15.3 ± 0.3 mm; cytotoxic / anti-proliferative activity in words [13]: remarkable anti-proliferative activity against all three cell-lines; also recorded: significant cytotoxic activity against all cancer cell lines; % inhibition ±SD, DPPH ([14]; 5 μg/ml): 27.04 ± 0.2%; % inhibition ±SD, ABTS ([15]; 25 μg/ml): 53.5 ± 0.3%; % inhibition ±SD, ABTS ([15]; 50 μg/ml): 71.1 ± 1.0%; % inhibition ±SD, ABTS ([15]; 100 μg/ml): 75.5 ± 0.5%
500 µg/mL (≈ 889 µM)	500 µg/mL (≈ 889 µM)	> 500 µg/mL	> 500 µg/mL	> 500 µg/mL	32.4 ± 1.1 µg/mL (≈ 57.6 µM)	35.3 ± 1.6 µg/mL (≈ 62.7 µM)	COC(=O)c1cn(C2CC2)c2cc(N3CCN(C(=O)c4c(C)nnn4Cc4cccc(F)c4)CC3)c(F)cc2c1=O [Compound 6b, methyl 7-(4-(1-(3-fluorobenzyl)-4-methyl-1H-1,2,3-triazole-5-carbonyl)piperazin-1-yl)-1-cyclopropyl-6-fluoro-4-oxo-1,4-dihydroquinoline-3-carboxylate]	1.2 ± 0.8 µM	142.3	171 ± 8.1 µM	29.4 ± 6.2 µM	5.8	10.6 ± 2.3 µM	16.1	18.9 ± 0.3%	40.6 ± 0.9%	58.5 ± 0.6%	84.1 ± 0.2%	11.8 ± 0.5%	28.3 ± 0.4%	antibacterial activity in words [5]: activity against Gram-negative ones without inhibiting the Gram-positive test strains; zone of inhibition at 100 µg/disc [16]: 10.6 ± 1.2 mm; zone of inhibition at 300 µg/disc [16]: 13.3 ± 1.5 mm; zone of inhibition at 500 µg/disc [16]: 14.7 ± 0.6 mm; zone of inhibition at 100 µg/disc [17]: 12.3 ± 0.7 mm; zone of inhibition at 300 µg/disc [17]: 13.6 ± 0.6 mm; zone of inhibition at 500 µg/disc [17]: 15.3 ± 0.3 mm; cytotoxic / anti-proliferative activity in words [13]: remarkable anti-proliferative activity against all three cell-lines; also recorded: significant cytotoxic activity against all cancer cell lines; % inhibition ±SD, ABTS ([15]; 25 μg/ml): 43.4 ± 0.3%; % inhibition ±SD, ABTS ([15]; 50 μg/ml): 53.9 ± 0.8%; % inhibition ±SD, ABTS ([15]; 100 μg/ml): 72.9 ± 0.5%
> 500 µg/mL	> 500 µg/mL	> 500 µg/mL	> 500 µg/mL	> 500 µg/mL	18.5 ± 1.6 µg/mL (≈ 32.1 µM)	24.2 ± 1.0 µg/mL (≈ 42 µM)	COC(=O)c1cn(C2CC2)c2cc(N3CCN(C(=O)c4c(C)nnn4-c4ccc([N+](=O)[O-])cc4)CC3)c(F)cc2c1=O [Compound 6e, methyl 7-(4-(1-(4-nitrophenyl)-4-methyl-1H-1,2,3-triazole-5-carbonyl)piperazin-1-yl)-1-cyclopropyl-6-fluoro-4-oxo-1,4-dihydroquinoline-3-carboxylate]	45 ± 7.1 µM	1.8	83 ± 5.8 µM	79 ± 4.7 µM	1.1	58.6 ± 5.9 µM	1.4	33.8 ± 0.5%	54.5 ± 0.4%	60.7 ± 0.8%	67.9 ± 0.6%	14.9 ± 1.4%	37.0 ± 0.2%	zone of inhibition at 100 µg/disc [2]: 9.6 ± 0.6 mm; zone of inhibition at 300 µg/disc [2]: 13.1 ± 0.3 mm; zone of inhibition at 500 µg/disc [2]: 14.3 ± 0.6 mm; zone of inhibition at 100 µg/disc [9]: 10.3 ± 0.6 mm; zone of inhibition at 300 µg/disc [9]: 11.3 ± 0.6 mm; zone of inhibition at 500 µg/disc [9]: 13.3 ± 0.6 mm; % inhibition ±SD, DPPH ([14]; 5 μg/ml): 17.1 ± 0.6%; % inhibition ±SD, ABTS ([15]; 25 μg/ml): 50.3 ± 0.5%; % inhibition ±SD, ABTS ([15]; 50 μg/ml): 71.2 ± 0.2%; % inhibition ±SD, ABTS ([15]; 100 μg/ml): 74.3 ± 0.4%
> 500 µg/mL	> 500 µg/mL	> 500 µg/mL	> 500 µg/mL	> 500 µg/mL	56.2 ± 2.1 µg/mL (≈ 102 µM)	39.2 ± 2.1 µg/mL (≈ 71.5 µM)	COC(=O)c1cn(C2CC2)c2cc(N3CCN(C(=O)c4c(C)nnn4-c4ccc(F)cc4)CC3)c(F)cc2c1=O [Compound 6f, methyl 7-(4-(1-(4-fluorophenyl)-4-methyl-1H-1,2,3-triazole-5-carbonyl)piperazin-1-yl)-1-cyclopropyl-6-fluoro-4-oxo-1,4-dihydroquinoline-3-carboxylate]	7.9 ± 2.3 µM	18	142 ± 4.1 µM	104 ± 4.5 µM	1.4	10.6 ± 3 µM	13.3	20.7 ± 0.8%	39.5 ± 0.5%	48.9 ± 0.4%	66.9 ± 0.3%	13.3 ± 0.6%	29.7 ± 0.7%	antibacterial activity in words [5]: deprived of any antibacterial activity; cytotoxic / anti-proliferative activity in words [13]: significant cytotoxic activity against only U-87 and MCF-7 cancer cell lines; % inhibition ±SD, DPPH ([14]; 5 μg/ml): 10.6 ± 0.9%; % inhibition ±SD, ABTS ([15]; 25 μg/ml): 46.1 ± 0.1%; % inhibition ±SD, ABTS ([15]; 50 μg/ml): 54.1 ± 0.7%; % inhibition ±SD, ABTS ([15]; 100 μg/ml): 64.2 ± 0.4%
					5.2 ± 0.3 µg/mL (≈ 20.8 µM)	2.7 ± 0.2 µg/mL (≈ 10.8 µM)	Cc1c(C)c2c(c(C)c1O)CCC(C)(C(=O)O)O2 (stereo not shown) [Trolox®, reference compound]														
